This is an account of results in paper PMC10184136 (RSC Advances, 2023).

Data set [1] deals with calf intestinal alkaline phosphatase (CIALP) (Bos taurus, UniProt P19111). The data set is described as follows: Alkaline phosphatase inhibition assay. The data set is classed as biochemical.
The target of the next data set is alkaline phosphatase (Bos taurus, UniProt P19111). The data set is described as follows: Kinetic analysis. As to conditions: for K m / V max: substrate p-NPP. The data set is classed as biochemical, calf. In a few lines:
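Run under the same pre-incubation and conditions as the CIALP p-NPP assay. p-NPP was used at 10, 5, 2.5, 1.25, 0.625 and 0.3125 mM with inhibitor at 0, 0.106, 0.211 and 0.422 μM. Initial velocities came from the linear absorbance phase, read at 1-min intervals up to 10 min. Inhibition type was taken from Lineweaver–Burk plots (1/V vs 1/[S]). Ki came from a secondary plot of slope vs inhibitor concentration, with linear least-squares fits.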

Data set [2] concerns red blood cell membrane (bovine erythrocytes). The data set is described as follows: Hemolytic activity. It counts as cell-based. The conditions noted are these: bovine erythrocyte (RBC) suspension, pH 7.4. In a few lines:
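Bovine blood was collected in EDTA, diluted with 0.9% NaCl and centrifuged at 1000×g for 10 min. Erythrocytes were suspended in phosphate saline buffer, pH 7.4. 20 μl of a 10 mg ml−1 compound solution was added to 180 μl RBC suspension and incubated 30 min at room temperature. PBS was the negative control and Triton X-100 the positive control. % hemolysis was calculated by formula; mean ± SEM.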

The structures appear in SMILES notation. “Also recorded” adds a separate entry of the source.

Sequence of alkaline phosphatase (P19111 20-506 limits assumed): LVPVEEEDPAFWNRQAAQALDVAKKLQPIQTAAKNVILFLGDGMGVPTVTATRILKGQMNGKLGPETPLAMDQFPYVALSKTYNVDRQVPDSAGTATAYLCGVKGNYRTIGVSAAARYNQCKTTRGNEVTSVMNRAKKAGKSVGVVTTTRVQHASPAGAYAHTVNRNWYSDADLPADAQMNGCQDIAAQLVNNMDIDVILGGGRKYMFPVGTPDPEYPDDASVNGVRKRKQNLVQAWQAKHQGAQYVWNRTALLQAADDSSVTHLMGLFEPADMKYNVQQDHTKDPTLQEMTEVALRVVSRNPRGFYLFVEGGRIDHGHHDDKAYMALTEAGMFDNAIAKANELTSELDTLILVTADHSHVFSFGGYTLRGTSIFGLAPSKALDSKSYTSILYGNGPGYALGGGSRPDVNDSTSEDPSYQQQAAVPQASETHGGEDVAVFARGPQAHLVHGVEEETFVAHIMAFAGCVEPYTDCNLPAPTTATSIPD
Sequence of calf intestinal alkaline phosphatase (CIALP) (P19111 20-506 limits assumed): as above

In the case of `Cc1cnc(NC(=O)CCSc2nnc(-c3ccc(N)cc3)o2)s1` [8g, 3-{[5-(4-Aminophenyl)-1,3,4-oxadiazol-2-yl]sulfanyl}-N-(5-methyl-1,3-thiazol-2-yl)propanamide], the IC50 in data set [1] was 0.211 ± 0.019 µM. Moreover, the affinity at alkaline phosphatase corresponds to a Ki of 0.42 µM. Besides, the K m at alkaline phosphatase (8g 0.106 μM), at alkaline phosphatase (8g 0.211 μM) and on alkaline phosphatase (8g 0.422 μM) was 360 µM throughout. In addition, the V max at alkaline phosphatase (8g 0.106 μM) is 0.003004 ΔA min^−1; at alkaline phosphatase (8g 0.211 μM) it was 0.002406 ΔA min^−1; on alkaline phosphatase (8g 0.422 μM) it was 0.001826 ΔA min^−1. The Inhibition type result on alkaline phosphatase (Lineweaver–Burk plots) is on record as “non-competitively; also recorded: Non-competitive”. This compound showed a hemolysis at 30 min, 1 mg/mL in data set [2] of 8.82 ± 0.02%.

`Cc1ccc(-c2nnc(SCCC(=O)Nc3nccs3)o2)cc1` [8d, 3-{[5-(4-Methylphenyl)-1,3,4-oxadiazol-2-yl]sulfanyl}-N-(1,3-thiazol-2-yl)propanamide] had a concentration for half-maximal inhibition (IC50) in data set [1] of 1.88 ± 0.071 µM. Further, the hemolysis at 30 min, 1 mg/mL in data set [2] was 8.32 ± 0.03%.

For the compound `O=C(CCSc1nnc(-c2ccc(O)cc2)o1)Nc1nccs1` [8b, 3-{[5-(4-Hydroxyphenyl)-1,3,4-oxadiazol-2-yl]sulfanyl}-N-(1,3-thiazol-2-yl)propanamide], in data set [1], the half-maximal inhibitory concentration (IC50) came out at 5.99 ± 0.417 µM. The hemolysis at 30 min, 1 mg/mL in data set [2] worked out at 5.68 ± 0.04%.

On to `Cc1cnc(NC(=O)CCSc2nnc(-c3ccc(O)cc3)o2)s1` [8f, 3-{[5-(4-Hydroxyphenyl)-1,3,4-oxadiazol-2-yl]sulfanyl}-N-(5-methyl-1,3-thiazol-2-yl)propanamide], for which 2.16 ± 0.118 µM corresponded to half-maximal inhibition in data set [1] (IC50). Further, the hemolysis at 30 min, 1 mg/mL in data set [2] worked out at 7.47 ± 0.05%.

In data set [1], `O=C(CCSc1nnc(-c2ccccc2)o1)Nc1nccs1` [8a, 3-[(5-Phenyl-1,3,4-oxadiazol-2-yl)sulfanyl]-N-(1,3-thiazol-2-yl)propanamide] showed an IC50 of 3.98 ± 0.356 µM. The same compound showed a hemolysis at 30 min, 1 mg/mL in data set [2] of 7.79 ± 0.02%.

For the compound `Cc1cnc(NC(=O)CCSc2nnc(-c3ccccc3)o2)s1` [8e, N-(5-Methyl-1,3-thiazol-2-yl)-3-[(5-phenyl-1,3,4-oxadiazol-2-yl)sulfanyl]propanamide], in data set [1], inhibition was half-maximal at 6.32 ± 0.551 µM (IC50). For the same compound, the hemolysis at 30 min, 1 mg/mL in data set [2] came to 6.84 ± 0.03%.

For the compound `Cc1cnc(NC(=O)CCSc2nnc(-c3cccc([N+](=O)[O-])c3)o2)s1` [8h, N-(5-Methyl-1,3-thiazol-2-yl)-3-{[5-(3-nitrophenyl)-1,3,4-oxadiazol-2-yl]sulfanyl}propanamide], in data set [1], the IC50 was 3.75 ± 0.981 µM. Moreover, the hemolysis at 30 min, 1 mg/mL in data set [2] was found to be 8.63 ± 0.02%.

For the compound `CC(C)(C)CC(C)(C)c1ccc(OCCO)cc1` [Triton X, reference compound], the hemolysis at 30 min, 1 mg/mL in data set [2] came out at 89 ± 0.01%.

Regarding `Nc1ccc(-c2nnc(SCCC(=O)Nc3nccs3)o2)cc1` [8c, 3-{[5-(4-Aminophenyl)-1,3,4-oxadiazol-2-yl]sulfanyl}-N-(1,3-thiazol-2-yl)propanamide], half-maximal inhibition in data set [1] (IC50) required 8.73 ± 0.664 µM. The same compound came in with a hemolysis at 30 min, 1 mg/mL in data set [2] of 7.58 ± 0.01%.
